Experimental data reported in ChEMBL document CHEMBL1687913, “Structure-activity relationship, conformational and biological studies of temporin L analogues” (J Med Chem, 2011).
≈ marks a conversion by molar mass, not a printed value. Where a SMILES comes first, the peptide text is derived from it.

How the values were obtained:
[1] = Toxicity in human erythrocytes assessed as hemolysis at 24 uM after 40 mins; format: cell-based, Erythrocyte; settings: read-out: Activity
Outline: (§1)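 Human red blood cells suspended in 0.9% (w/v) NaCl and incubated 40 min at 37 °C with gentle mixing with serial 2-fold peptide dilutions (peptide predissolved in 20% ethanol). Spun 5 min at 900g; supernatant read at 415 nm. Cells lysed in distilled water set the 100% lysis reference.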

[2] = Toxicity in human erythrocytes assessed as hemolysis at 12 uM after 40 mins; format: cell-based, Erythrocyte; settings: read-out: Activity; outline: as §1
[3] = Toxicity in human erythrocytes assessed as hemolysis at 6 uM after 40 mins; format: cell-based, Erythrocyte; settings: read-out: Activity; outline: as §1
[4] = Toxicity in human erythrocytes assessed as hemolysis at 1.5 uM after 40 mins; format: cell-based, Erythrocyte; settings: read-out: Activity; outline: as §1
[5] = Toxicity in human erythrocytes assessed as hemolysis at 3 uM after 40 mins; format: cell-based, Erythrocyte; settings: read-out: Activity; outline: as §1
Saccharomyces cerevisiae = assay: Antifungal activity against Saccharomyces cerevisiae after 18 to 20 hrs by microbroth dilution method; format: functional
Outline: (§2)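 Yeasts tested by adapted CLSI microbroth dilution in Winge medium. Peptide given in serial 2-fold dilutions (0.75-48 μM, made in 20% ethanol). Incubation 18-20 h at 30 °C, read at A600. MIC taken as the concentration giving complete (100%) growth inhibition.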

Pseudomonas aeruginosa [6] = assay: Antibacterial activity against Pseudomonas aeruginosa ATCC 27853 after 18 to 20 hrs by microbroth dilution method; format: functional
Outline: (§3)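 CLSI microbroth dilution, adapted. Mid-log bacteria, 2 × 10^6 CFU/mL in Mueller-Hinton broth, mixed 1:1 with MH broth holding peptide in serial 2-fold dilutions in 20% ethanol (0.75-48 μM). Incubated 18-20 h at 37 °C; growth read as A600. MIC is the lowest concentration giving 100% growth inhibition.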

[7] = test system: Staphylococcus epidermidis; assay: Antibacterial activity against Staphylococcus epidermidis ATCC 12228 after 18 to 20 hrs by microbroth dilution method; format: functional; outline: as §3
Pseudomonas aeruginosa [8] = assay: Antibacterial activity against Pseudomonas aeruginosa ATCC 15692 after 18 to 20 hrs by microbroth dilution method; format: functional; outline: as §3
Candida albicans = assay: Antifungal activity against Candida albicans ATCC 10231 after 18 to 20 hrs by microbroth dilution method; format: functional; outline: as §2
Enterococcus faecalis = assay: Antibacterial activity against Enterococcus faecalis ATCC 29212 after 18 to 20 hrs by microbroth dilution method; format: functional; outline: as §3
Priestia megaterium = assay: Antibacterial activity against Bacillus megaterium Bm11 after 18 to 20 hrs by microbroth dilution method; format: functional; outline: as §3
Acinetobacter baumannii = assay: Antibacterial activity against Acinetobacter baumannii ATCC 19606 after 18 to 20 hrs by microbroth dilution method; format: functional; outline: as §3
Staphylococcus aureus [9] = assay: Antibacterial activity against Staphylococcus aureus Cowan I after 18 to 20 hrs by microbroth dilution method; format: functional; outline: as §3
Escherichia coli [10] = assay: Antibacterial activity against Escherichia coli ATCC 25922 after 18 to 20 hrs by microbroth dilution method; format: functional; outline: as §3
Staphylococcus capitis = assay: Antibacterial activity against Staphylococcus capitis after 18 to 20 hrs by microbroth dilution method; format: functional; outline: as §3
[11] = test system: Schizosaccharomyces pombe; assay: Antifungal activity against Schizosaccharomyces pombe after 18 to 20 hrs by microbroth dilution method; format: functional; outline: as §2
Acinetobacter junii = assay: Antibacterial activity against […] Acinetobacter junii RT-4 after 18 to 20 hrs by microbroth dilution method; format: functional; outline: as §3
Streptococcus pyogenes = assay: Antibacterial activity against Streptococcus pyogenes ATCC 21547 after 18 to 20 hrs by microbroth dilution method; format: functional; outline: as §3
[12] = test system: Yersinia pseudotuberculosis; assay: Antibacterial activity against Yersinia pseudotuberculosis YPIII after 18 to 20 hrs by microbroth dilution method; format: functional
Outline: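 Broth microdilution adapted from CLSI. Mid-log bacteria at 2 × 10^6 CFU/mL in Mueller-Hinton broth were mixed 1:1 with MH broth containing peptide in serial 2-fold dilutions (peptide in 20% ethanol), 0.75-48 μM. Plates were incubated 18-20 h at 37 °C and growth was read as A600. MIC is the concentration giving 100% growth inhibition.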

Pseudomonas syringae = assay: Antibacterial activity against Pseudomonas syringae pv tobaci after 18 to 20 hrs by microbroth dilution method; format: functional; outline: as §3
Escherichia coli [13] = assay: Antibacterial activity against Escherichia coli D21 after 18 to 20 hrs by microbroth dilution method; format: functional; outline: as §3
Staphylococcus aureus [14] = assay: Antibacterial activity against Staphylococcus aureus ATCC 25923 after 18 to 20 hrs by microbroth dilution method; format: functional; outline: as §3

CC[C@@H](C)[C@@H](NC(=O)[C@H](N)CC(C)C)C(=O)N[C@H](CCCNC(=N)N)C(=O)NCC(=O)N[C@H](CC(C)C)C(=O)N[C@H](Cc1ccccc1)C(=O)N[C@H](CCCCN)C(=O)N[C@H](CO)C(=O)N[C@H](Cc1ccccc1)C(=O)N[C@H](Cc1c[nH]c2ccccc12)C(=O)N[C@H](CCC(N)=O)C(=O)N[C@@H](C(=O)N[C@H](Cc1ccccc1)C(N)=O)C(C)C [listing 1 of 2 here]
hemolysis at 40 min, 24 µM [1]: 81%
hemolysis at 40 min, 12 µM [2]: 49%
hemolysis at 40 min, 6 µM [3]: 15%
hemolysis at 40 min, 1.5 µM [4]: 1%
hemolysis at 40 min, 3 µM [5]: 6%

CC[C@@H](C)[C@@H](NC(=O)[C@H](N)CC(C)C)C(=O)N[C@H](CCCNC(=N)N)C(=O)NCC(=O)N[C@H](CC(C)C)C(=O)N[C@H](Cc1ccccc1)C(=O)N[C@H](CCCCN)C(=O)N[C@H](CO)C(=O)N[C@H](Cc1ccccc1)C(=O)N[C@H](Cc1c[nH]c2ccccc12)C(=O)N[C@H](CCC(N)=O)C(=O)N[C@@H](C(=O)N[C@H](Cc1ccccc1)C(N)=O)C(C)C [listing 2 of 2 here]
MIC (Saccharomyces cerevisiae): > 48 µM
MIC (Pseudomonas aeruginosa [6]): > 48 µM
MIC [7]: 6 µM (≈ 9.84 µg/mL)
MIC (Pseudomonas aeruginosa [8]): > 48 µM
MIC (Candida albicans): 12 µM (≈ 19.7 µg/mL)
MIC (Enterococcus faecalis): 12 µM (≈ 19.7 µg/mL)
MIC (Priestia megaterium): 1.5 µM (≈ 2.46 µg/mL)
MIC (Acinetobacter baumannii): 6 µM (≈ 9.84 µg/mL)
MIC (Staphylococcus aureus [9]): 3 µM (≈ 4.92 µg/mL)
MIC (Escherichia coli [10]): 12 µM (≈ 19.7 µg/mL)
MIC (Staphylococcus capitis): 6 µM (≈ 9.84 µg/mL)
MIC [11]: 1.5 µM (≈ 2.46 µg/mL)
MIC (Acinetobacter junii): 6 µM (≈ 9.84 µg/mL)
MIC (Streptococcus pyogenes): 6 µM (≈ 9.84 µg/mL)
MIC [12]: 24 µM (≈ 39.4 µg/mL)
MIC (Pseudomonas syringae): 6 µM (≈ 9.84 µg/mL)
MIC (Escherichia coli [13]): 12 µM (≈ 19.7 µg/mL)
MIC (Staphylococcus aureus [14]): 12 µM (≈ 19.7 µg/mL)

CC[C@H](C)[C@H](NC(=O)[C@H](CCCNC(=N)N)NC(=O)CNC(=O)[C@H](CC(C)C)NC(=O)[C@H](Cc1ccccc1)NC(=O)[C@H](CCCCN)NC(=O)[C@H](CO)NC(=O)[C@H](Cc1ccccc1)NC(=O)[C@H](Cc1c[nH]c2ccccc12)NC(=O)[C@@H]1CCCN1C(=O)[C@H](CC(C)C)NC(=O)[C@@H](N)Cc1ccccc1)C(=O)N[C@@H](CC(C)C)C(N)=O (H-FLPWFSKFLGRIL-NH2)
MIC (Saccharomyces cerevisiae): 12 µM (≈ 19.5 µg/mL)
MIC [7]: 3 µM (≈ 4.87 µg/mL)
hemolysis at 40 min, 24 µM [1]: 93%
MIC (Pseudomonas aeruginosa [8]): > 48 µM
hemolysis at 40 min, 12 µM [2]: 64%
hemolysis at 40 min, 6 µM [3]: 19%
MIC (Candida albicans): 12 µM (≈ 19.5 µg/mL)
MIC (Enterococcus faecalis): 12 µM (≈ 19.5 µg/mL)
MIC (Priestia megaterium): 3 µM (≈ 4.87 µg/mL)
MIC (Acinetobacter baumannii): 12 µM (≈ 19.5 µg/mL)
MIC (Staphylococcus aureus [9]): 3 µM (≈ 4.87 µg/mL)
hemolysis at 40 min, 1.5 µM [4]: 4%
MIC (Escherichia coli [10]): 12 µM (≈ 19.5 µg/mL)
MIC (Staphylococcus capitis): 3 µM (≈ 4.87 µg/mL)
MIC [11]: 6 µM (≈ 9.74 µg/mL)
MIC (Acinetobacter junii): 12 µM (≈ 19.5 µg/mL)
MIC (Streptococcus pyogenes): 6 µM (≈ 9.74 µg/mL)
MIC [12]: 6 µM (≈ 9.74 µg/mL)
MIC (Pseudomonas syringae): 12 µM (≈ 19.5 µg/mL)
MIC (Escherichia coli [13]): 24 µM (≈ 39 µg/mL)
hemolysis at 40 min, 3 µM [5]: 9%
MIC (Staphylococcus aureus [14]): 3 µM (≈ 4.87 µg/mL)

CC[C@H](C)[C@H](NC(=O)[C@H](CCCNC(=N)N)NC(=O)[C@H](CC(C)C)NC(=O)[C@H](CC(C)C)NC(=O)[C@H](Cc1ccccc1)NC(=O)[C@H](CCCCN)NC(=O)[C@H](CO)NC(=O)[C@H](Cc1ccccc1)NC(=O)[C@H](Cc1c[nH]c2ccccc12)NC(=O)[C@H](CCC(N)=O)NC(=O)[C@@H](NC(=O)[C@@H](N)Cc1ccccc1)C(C)C)C(=O)N[C@@H](CC(C)C)C(N)=O (H-FVQWFSKFLLRIL-NH2)
MIC (Pseudomonas aeruginosa [6]): > 48 µM
MIC [7]: 3 µM (≈ 5.09 µg/mL)
hemolysis at 40 min, 24 µM [1]: 83%
MIC (Pseudomonas aeruginosa [8]): > 48 µM
hemolysis at 40 min, 12 µM [2]: 80%
hemolysis at 40 min, 6 µM [3]: 80%
MIC (Candida albicans): > 48 µM
MIC (Enterococcus faecalis): 48 µM (≈ 81.4 µg/mL)
MIC (Priestia megaterium): 48 µM (≈ 81.4 µg/mL)
MIC (Acinetobacter baumannii): 48 µM (≈ 81.4 µg/mL)
MIC (Staphylococcus aureus [9]): 48 µM (≈ 81.4 µg/mL)
hemolysis at 40 min, 1.5 µM [4]: 69%
MIC (Escherichia coli [10]): > 48 µM
MIC (Staphylococcus capitis): > 48 µM
MIC [11]: 6 µM (≈ 10.2 µg/mL)
MIC (Acinetobacter junii): > 48 µM
MIC (Streptococcus pyogenes): 6 µM (≈ 10.2 µg/mL)
MIC [12]: 6 µM (≈ 10.2 µg/mL)
MIC (Pseudomonas syringae): > 48 µM
MIC (Escherichia coli [13]): 48 µM (≈ 81.4 µg/mL)
hemolysis at 40 min, 3 µM [5]: 78%
MIC (Staphylococcus aureus [14]): 48 µM (≈ 81.4 µg/mL)
